# Shown are actives, neighbours in structure and some others; about 4.2% of the full set was active somewhere.
# TMEM16A inh = mouse TMEM16A channel inhibition, primary screen | HEK293 TMEM16A/YFP iodide influx fluorescence, ionomycin | AID 588511 | normalized B-score (activity score, 25-100; higher = stronger inhibition) at 10 µM | Q8BHY3 | actives 1.2% (n = 310,000);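 active = ratio plate-corrected score three or more library SD toward inhibition, starting fluorescence score within five deviations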;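 note: score derived from kinetic fluorescence span divided by baseline fluorescence per well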
# TMEM16A act = activates or potentiates the mouse TMEM16A chloride channel; Q8BHY3; HEK293 TMEM16A/YFP-H148Q/I152L, iodide quench fluorescence; hits give low values; B-score at 10 µM; actives 0.3% (n = 340,000);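 active = fluorescence-ratio B-score plate-corrected deviation score at least 3 library SD below zero, with starting fluorescence score within 5 deviations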;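 note: channel opened by trigger with iodide after compound preincubation; score built on the fluorescence ratio of max minus min over baseline; more negative score means more quench and so TMEM16A activation or potentiation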
# XBP1 UPR activ = adaptive UPR (XBP1) activation. CHO-XBP1 luciferase reporter, IRE1-XBP1 UPR activation, luminescence; percent of tunicamycin response, DMSO as zero. activation, % at 20 µM. actives 0.33% (n = 330,000). AID 463104;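 active = versus positive control, 20 µM dose yields 30% or more activation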;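 note: 100% = tunicamycin at 10 µg/mL and 0% = DMSO only wells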
#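 Assay system: IRE1-XBP1 luciferase reporter CHO line. Input: 1000 cells/well. Buffer or medium: F12 with 10% serum. Doses: 20 µM, 1% DMSO. Times: overnight seeding at 37 °C, 6 h compound treatment at 37 °C. Technique: Steady-Glo luciferase glow luminescence, 10 min after reagent addition.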
# CHOP UPR activ = apoptotic UPR (CHOP) activation; CHO-CHOP luciferase reporter, luminescence; percent of tunicamycin response over DMSO baseline; AID 449763; actives 0.34% (n = 330,000); activation, % at 10 µM;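 active = at 10 µM dose, activation of 40% or more, normalized to positive control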;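 note: 100% = tunicamycin at 10 µg/mL and 0% = DMSO alone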
#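 Test system: CHO CHOP reporter cells. Input: 500 CHO-CHOP cells per well. Medium: F12 with 10% FBS. Technique: luciferase luminescence. Measure: percent activation relative to tunicamycin control. Dosing: 10 µM compound, 0.5% DMSO. Timing: 16-18 h cell attachment, then 6 h compound exposure, 37 °C.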
# CHOP inhibitor = blocks CHOP induction under ER stress; AID 2732; inhibition, % at 10 µM; CHO-K1 CHOP-promoter luciferase, tunicamycin-induced, 15-18 h; actives 3.8% (n = 220,000);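 active = compounds that reduced the stress-induced luciferase reporter signal by more than about 70% of percent inhibition, limit read from the data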;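 note: 0% = tunicamycin plus vehicle and 100% = wells without tunicamycin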
# Lipid droplet = modulators of hepatic lipid droplet formation | AID 1656 | actives 0.4% (n = 240,000) | inhibition, % at 6.5 µM | AML12 mouse hepatocytes, oleate lipid droplets, BODIPY imaging;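 active = lipid droplet intensity inhibited by at least 50%, with more than 500 cells counted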
#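 Assay system: AML12 mouse liver cells | Compound dosing: One dose, 6.5 µM compound | Read-out basis: Droplet intensity reduction, % inhibition | Measured by: Fluorescence imaging, 20x objective, two fields per well | Schedule: Overnight treatment with compound plus oleate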
# TMEM16A reconf = re-confirmation of mouse TMEM16A chloride channel inhibitors; AID 652189; HEK293 TMEM16A/YFP-H148Q, iodide quench fluorescence; ionomycin added to raise cell calcium; shares compounds with TMEM16A inh; actives 39% (n = 2,300); inhibition, % at 10 µM;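 active = mean duplicate percent inhibition, scaled so buffer wells are 0 and the reference blocker 100, over three buffer SD above buffer mean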
# TMEM16A Ca cntr = calcium mobilization counter-screen hit for TMEM16A inhibitor series; shares compounds with TMEM16A inh; TMEM16A/YFP HEK293, Fluo4 calcium mobilization; calcium response (% of ionomycin), % at 10 µM; actives 2% (n = 2,300); AID 652231;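 active = duplicate-averaged calcium signal over 20% of the ionomycin maximum, relative to buffer baseline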;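 note: each well's signal is peak minus trough fluorescence divided by its pre-addition baseline; 0% = buffer wells and 100% = ionomycin wells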
# Parental YFP cnt = acts in parental YFP-HEK293 cells lacking TMEM16A, counter-screen; shares compounds with TMEM16A inh; iodide YFP quench, ionomycin; YFP ratio F(max-min)/F0 at 10 µM; 2,300 tested, under 10 active; AID 652233;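 active = yellow fluorescent protein signal ratio exceeding the buffer control mean by over 5 SD of those controls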;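 note: ratio is mean of duplicate wells from kinetic YFP trace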
# ClC-1 rat inh = blocks the rat ClC-1 voltage-dependent chloride channel; shares compounds with TMEM16A inh; CHO ClC-1-YFP, iodide influx fluorescence quench; iodide control reads 0, buffer control 100; ratio percent, % at 10 µM; 2,300 tested, under 10 active;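 active = duplicate-mean ratio percent above the mean of iodide-only control wells, which defines zero, plus 5 of their SD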;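 note: higher percent means stronger block of ClC-1 iodide influx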
# Numbers without * were called inactive; i = inactive; · = no result shown.
SMILES,TMEM16A inh,TMEM16A act,XBP1 UPR activ,CHOP UPR activ,CHOP inhibitor,Lipid droplet,TMEM16A reconf,TMEM16A Ca cntr,Parental YFP cnt,ClC-1 rat inh
Oc1[nH]c2ccc(Br)cc2c1N=Nc1ccc(F)cc1,i,i,-2,3,·,·,·,·,·,·
Cc1cccnc1CN1CCN(C(=O)c2cc(COc3ccc4ncccc4c3)on2)CC1,25*,i,0,3,60,-15,22%*,i,-1.1,-40
O=C(Nc1cccc(S(=O)(=O)c2cccc(NC(=O)c3ccco3)c2)c1)c1ccco1,25*,i,-2,0,13,-3,20%*,i,-0.91,-14
CCn1c2ccccc2c2cc(NC(=O)CSc3nnc(-c4ccc(OC)c(OC)c4)n3N)ccc21,i,i,2,2,42,·,·,·,·,·
CCC(C)C(=O)Nc1ccc(S(=O)(=O)N2CCCC2)cc1 (stereo not given),i,i,-3,1,·,-1,·,·,·,·
COc1ccc(C(=O)CSc2[nH]c(=O)cc(C(F)(F)F)c2C#N)cc1,25*,i,-1,1,-1,-7,22%*,i,-1,-14
COc1ccc(CN2CCc3c([nH]c4ccccc34)C2)cc1Br,100*,i,-6,0,·,·,i,i,-1,-4
CCOc1cc(/C=N/NC(=O)CN2CCOCC2)ccc1OCc1ccccc1,i,i,0,0,26,-8,·,·,·,·
O=[N+]([O-])c1ccc(-c2nc(-c3cccs3)c(-c3cccs3)[nH]2)cc1,i,i,1,2,92*,·,20%*,i,-1,3
O=C(Nc1nnc(C(F)(F)F)s1)C1COc2ccccc2O1 (stereo not given),100*,i,-1,1,1,-8,30%*,i,-1.1,-17
CC1CCc2cc(F)ccc2N1C(=O)c1ccncc1 (stereo not given),i,i,-1,0,17,-8,·,·,·,·
CC(C)C[C@H](NC(=O)c1nc[nH]c1C(=O)NCCCCCN)C(=O)OCc1ccccc1,·,i,-2,1,·,·,·,·,·,·
COc1ccc(CN2CSC(=S)N(Cc3ccc(OC)cc3)C2)cc1,i,i,0,-3,11,10,·,·,·,·
CC(OC(=O)C1=Cc2ccccc2OC1)C(=O)NCC1CCCO1 (stereo not given),·,i,·,·,·,·,·,·,·,·
CCN1/C(=C/C=C/C=C/C=C/c2sc3ccccc3[n+]2CC)Sc2ccccc21,i,i,0,21,·,6,45%*,i,-0.88,-18
CCCCOC(=O)c1ccc(NC(=O)c2ccccc2OC)cc1,100*,i,0,2,37,-2,36%*,i,-1.1,-8
CCSc1nnc(NC(=O)Cc2ccc(OC)c(OC)c2)s1,100*,i,-2,1,-6,·,i,i,-0.86,-13
COc1ccccc1C(=O)NCCC(=O)NC1CCC(C)CC1 (stereo not given),·,i,-1,3,·,·,·,·,·,·
CN1CCN(Cc2nc3ccccc3c(=O)n2Cc2nc(-c3cccc([N+](=O)[O-])c3)cs2)CC1,·,i,-3,4,-28,-2,·,·,·,·
COc1ccccc1N1CCN(C(=O)CCCN2C(=O)c3cccc4cccc(c34)C2=O)CC1,i,i,-3,-1,44,-1,·,·,·,·
Cc1ccc(NC(=O)Cc2ccc(Cl)c(Cl)c2)cc1S(=O)(=O)N(C)C,25*,i,-3,2,37,-26,16%*,i,-0.93,-2
O=C(CN1C(=O)c2cccc([N+](=O)[O-])c2C1=O)NCc1ccccc1,i,i,1,-1,·,·,·,·,·,·
COc1ccc(OCCSc2ncccn2)cc1,i,i,2,2,-2,-9,·,·,·,·
CNS(=O)(=O)c1cccc(C(=O)OCC(=O)c2cc(C)n(-c3ccc4c(c3)OCO4)c2C)c1,25*,i,4,1,15,-9,i,i,-0.95,-8
N#Cc1nc(N2CCCC2)nc(N2CCCC2)n1,100*,i,4,-2,7,·,22%*,i,-0.92,0
SMILES,TMEM16A inh,TMEM16A act,XBP1 UPR activ,CHOP UPR activ,CHOP inhibitor,Lipid droplet,TMEM16A reconf,TMEM16A Ca cntr,Parental YFP cnt,ClC-1 rat inh
COc1ccc(/C=N\Nc2ccc([N+](=O)[O-])cc2[N+](=O)[O-])c(C(=O)O)c1OC,i,i,11,0,6,-6,·,·,·,·
O=C(CSc1ccc([N+](=O)[O-])cc1)NNC(=O)c1ccccc1F,i,i,1,3,·,-4,·,·,·,·
COc1ccc(NS(=O)(=O)c2ccc3oc(SC4CCOC4=O)nc3c2)cc1 (stereo not given),25*,i,-3,0,40,22,37%*,i,-1.1,-10
CCC(Oc1ccccc1)C(=O)Nc1nnc(C(F)(F)F)s1 (stereo not given),100*,i,1,-2,1,-9,20%*,i,-0.97,-20
COc1ccc(CN2CCOCCOCCN(Cc3ccc(OC)cc3)CCOCCOCC2)cc1,i,i,0,-1,-8,-18,·,·,·,·
COc1ccc(CNC(=O)CCS(=O)(=O)c2cc3c(cc2Cl)NC(=O)CO3)cc1,i,i,-1,3,·,-1,·,·,·,·
CC1CN(C(=O)CCC(=O)N2CCN(c3cccc(C(F)(F)F)c3)CC2)c2ccccc2O1 (stereo not given),25*,i,-4,-1,·,-11,20%*,i,-0.95,-4
COc1cccc(NC(=S)NC(=O)c2cccnc2)c1,i,i,-2,1,·,23,·,·,·,·
O=c1cc(C(F)(F)F)[nH]c2ccc(OC(F)(F)F)cc12,100*,i,-4,1,-14,·,43%*,i,-0.87,-21
CN(Cc1ccccc1)C(=O)COC(=O)c1cc(NS(=O)(=O)c2cccs2)ccc1O,25*,i,1,-2,19,-14,i,i,-1.1,-20
Cc1noc(C)c1C(=O)NC1=NCCS1,i,i,-3,0,·,0,·,·,·,·
CCCCNC(=O)c1cn(CC)c2ccc(S(=O)(=O)N3CCCCCC3)cc2c1=O,i,i,-4,0,·,-1,·,·,·,·
CCc1c(C)nc2nc(SCc3ccccc3Cl)[nH]n2c1=O,100*,i,-3,0,·,2,26%*,34%*,-1,-29
